Hits are enriched below; roughly 1.6% of the tested compounds scored in any of these assays.
HTRA1 inhibitor – HTRA1 serine protease inhibitors, primary screen, biochemical, fluorescence polarization, HTS. inhibition, % at 5.96 µM. Q92743. AID 504803, 2011. recombinant HTRA1, FP-rhodamine activity-based probe. actives 0.5% (n = 340,000); in the data active = inhibition above about 36%;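 note: 0% = enzyme with DMSO and 100% = wells lacking enzyme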
DAGLB inh – DAGLB lipase inhibitors, primary screen, biochemical, fluorescence, HTS; AID 504411, 2011; actives 0.059% (n = 340,000); inhibition, % at 5.17 µM; Diacylglycerol lipase-beta (Homo sapiens), Q8NCG7; HEK293T DAGLB membrane lysate, EnzChek fluorogenic substrate; in the data active = inhibition above about 34%;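 note: 0% = enzyme with vehicle and 100% = wells lacking enzyme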
Target sequence (Q8NCG7 whole entry, looked up): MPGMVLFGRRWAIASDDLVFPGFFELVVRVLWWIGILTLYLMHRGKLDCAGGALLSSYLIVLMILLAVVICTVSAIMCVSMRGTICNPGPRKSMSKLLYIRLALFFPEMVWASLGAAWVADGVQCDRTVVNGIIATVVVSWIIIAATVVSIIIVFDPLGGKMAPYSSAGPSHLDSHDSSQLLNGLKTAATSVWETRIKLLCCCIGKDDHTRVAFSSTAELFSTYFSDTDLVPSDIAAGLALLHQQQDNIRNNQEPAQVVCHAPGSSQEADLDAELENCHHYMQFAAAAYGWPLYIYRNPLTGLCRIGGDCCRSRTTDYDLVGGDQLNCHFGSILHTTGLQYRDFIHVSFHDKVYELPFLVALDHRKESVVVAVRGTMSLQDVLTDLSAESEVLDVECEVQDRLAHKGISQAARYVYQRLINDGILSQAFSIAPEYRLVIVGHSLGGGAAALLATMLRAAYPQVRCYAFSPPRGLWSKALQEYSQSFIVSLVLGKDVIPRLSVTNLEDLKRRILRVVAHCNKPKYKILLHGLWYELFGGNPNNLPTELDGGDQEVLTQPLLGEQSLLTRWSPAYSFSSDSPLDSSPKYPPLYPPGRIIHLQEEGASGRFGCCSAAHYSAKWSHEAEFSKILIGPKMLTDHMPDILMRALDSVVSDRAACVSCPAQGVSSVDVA
SIAE primary – human SIAE inhibitors, primary screen, biochemical, fluorescence polarization, FP-Rh probe, 1536-well HTS; Sialate O-acetylesterase (Homo sapiens), Q9HAT2; SIAE FP-Rh probe binding; inhibition, % at 9.66 µM; actives 0.69% (n = 370,000); AID 1053197, 2014;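 active = inhibition above a cutoff: mean of compounds within the control limits plus 3 SD of those, cut at about 17% in these data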;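 note: 0% = plate median of compound wells and 100% = probe without SIAE protein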
mABHD4 FP – ABHD4 inhibitors, primary screen, biochemical, fluorescence polarization, mouse. (Lyso)-N-acylphosphatidylethanolamine lipase (Mus musculus), Q8VD66. purified mABHD4, FP-Rh probe fluorescence polarization. inhibition, % at 8.92 µM. actives 0.54% (n = 370,000). AID 720543, 2013;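 active = inhibition exceeding the mean over every tested compound plus 3 SD, cut at about 30% in these data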;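 note: 0% = plate median of compound wells and 100% = S159A mutant with DMSO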
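Assay system: Wild-type mouse ABHD4 protein | Medium: HEPES pH 7.0 buffer, 150 mM NaCl, 0.01% Pluronic F-127 | Incubation: Enzyme–compound pre-incubation 45 min, then probe 60 min, both 25 °C | Technique: Fluorescence polarization with parallel and perpendicular emission, 525/598 nm | Evaluation: % inhibition of FP-Rh probe binding versus controls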
TCR CD3 inh – inhibitors of human TCR-CD3 interaction, primary screen, biochemical, fluorescence, TAMRA-labeled TCR probe. T-cell receptor (TCR). AID 651800, 2012. actives 0.37% (n = 360,000). inhibition, % at 9.4 µM; in the data active = inhibition above about 19%;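 note: recombinant mutant TCR 2C K166C tagged with TAMRA read by polarization; 0% = receptor in buffer alone and 100% = receptor with positive control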
ABHD4 confirm – ABHD4 inhibitors, retest, confirmation, biochemical, fluorescence polarization, mouse. shares compounds with mABHD4 FP. purified mABHD4, FP-Rh probe fluorescence polarization. inhibition, % at 8.92 µM. actives 55% (n = 1,800). AID 720658, 2013;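 active = mean inhibition across replicates above the hit cutoff set in the primary screen, cut at about 30% in these data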;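 note: 0% = wild-type ABHD4 with DMSO and 100% = catalytically dead S159A mutant with DMSO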
* = called active by the depositor; i = inactive; x = not tested or not shown; ! = a repeat was not active.

SMILES | HTRA1 inhibitor | DAGLB inh | SIAE primary | mABHD4 FP | TCR CD3 inh | ABHD4 confirm
CCCCN1CNC(=S)N(c2cc(C)ccc2C)C1 | 6.8 | -0.5 | 0.7 | -2.5 | -1.0 | x
O=C(/C=C/Nc1ccc(Nc2ccccc2)cc1)c1cccs1 | 32.8 | 11.9 | 11.3 | 33.5* | -0.5 | -1.5
CC1SC(=S)N(c2ccc(N(C)C)cc2)C1=O (stereo not drawn) | 28.7 | -1.8 | 10.1 | 33.3* | 0.8 | 24.7
O=S1(=O)CC(O)C(O)CS1 (stereo not drawn) | x | x | 1.0 | 5.1 | 1.1 | x
CCN(CC)c1ccc2nc3ccccc3[n+](CC)c2c1 | 6.1 | 4.0 | x | x | x | x
Nc1[nH]n2c(=O)cc(-c3ccccc3)nc2c1N=Nc1ccc(S(N)(=O)=O)cc1 | 13.9 | 24.6 | -7.8 | 32.3* | -7.4 | 36.9*
C=CCC12C=C(OC)C(=O)C(C1=O)C1c3ccccc3CC12 (stereo not drawn) | x | x | 2.5 | 5.6 | x | x
COc1cc(O)c2c(c1)OC(c1ccc(O)cc1)CC2=O (stereo not drawn) | -10.1 | -0.1 | 1.6 | -6.6 | 7.7 | x
CCCOc1ccc(CSc2nnc(CCC)n2N)cc1 | -5.2 | -2.2 | 2.3 | 0.1 | 1.9 | x
CN(C)c1ccc(N=C/C=C2\N(C)c3ccccc3C2(C)C)cc1 | 19.4 | 10.1 | -4.2 | 32.0* | -1.1 | 7.9
COC(=O)C[C@H]1CC[C@H]2[C@H](COc3ccc(NS(=O)(=O)c4cccc(OC)c4)cc3C(=O)N2C)O1 | x | x | -1.8 | 4.3 | x | x
CCOC(=O)C1Nc2ccccc2C2C(O)C(O)CC12 (stereo not drawn) | 22.2 | -9.2 | 4.7 | 51.1* | 1.0 | 11.3
CCOc1ccc2[nH]c3c(NCCC(C)C)ncnc3c2c1 | 7.3 | -11.6 | 10.9 | 38.9* | -5.0 | 39.0*
O=C(O)CCC(=O)Nc1ccc(N2CCCCCC2)cc1 | 7.6 | -0.9 | 4.5 | 31.5* | -4.5 | 11.9
C=CCN(CC#Cc1ccccn1)Cc1ccc(OC)cc1OC | x | x | 8.6 | -5.3 | x | x
C=CCN1C(=O)[C@@H](CC(=O)NCc2ccc(C)o2)[C@]2(C(=O)OCC)CCCCC/C=C/12 | x | x | 5.9 | 3.7 | x | x
O=S(=O)(c1ccc(NC(=S)N/N=C/c2ccc(O)c(O)c2)cc1)N1CCOCC1 | 35.2 | 9.2 | -4.2 | 31.2* | 8.0 | 20.8
COc1nc(OC)nc(N2CCC(C(=O)NCc3cccc(OC)c3OC)CC2)n1 | x | x | -0.8 | 1.7 | x | x
Cc1ccccc1S(=O)(=O)NNC(=O)C(=O)NNc1ccccn1 | 6.0 | -2.6 | -3.9 | 34.9* | -2.0 | 33.3*
O=C(O)c1ccccc1Nc1cccc(OCc2ccc3ccccc3n2)c1 | -3.3 | 9.8 | 11.3 | 36.3* | 3.9 | 33.3*
COc1cc2c(cc1NC(=O)CSc1nnc(-c3ccccc3F)n1-c1ccc(C)cc1)oc1ccccc12 | x | x | 3.8 | -8.9 | x | x
CCc1cc(C(=O)N=Nc2c(O)[nH]c3ccc([N+](=O)[O-])cc23)c2ccccc2n1 | 6.6 | 5.7 | 1.7 | 40.4* | 7.7 | 41.4*
O=C(c1ccc(F)cc1F)N(Cc1ccccn1)CC1CCCO1 (stereo not drawn) | x | x | -1.1 | 6.9 | x | x
Cc1cc(O)c(CN(C)C)c2c1C(=O)/C(=C/c1ccco1)O2 | -2.6 | -5.8 | 16.5 | 13.8 | 4.0 | x
CN(C(=O)[C@@H]1CC=C[C@@H]2CCN(C3CCCCC3)C(=O)[C@@H]21)c1ccccc1 | x | x | -2.1 | -4.0 | x | x
SMILES | HTRA1 inhibitor | DAGLB inh | SIAE primary | mABHD4 FP | TCR CD3 inh | ABHD4 confirm
O=S(=O)(c1ccc(F)cc1)N1CCN(Cc2cc3c(cc2Br)OCCO3)CC1 | -11.2 | -8.8 | 4.8 | -19.2 | 0.6 | x
Cc1[nH]n(-c2ncc(-c3ccccc3)s2)c(=O)c1C(c1ccc(Cl)cc1)C(C#N)C#N (stereo not drawn) | 12.3 | 14.6 | 14.5 | 48.9* | -13.0 | 51.6*
Cc1cccc2c(N=Nc3ccc(S(=O)(=O)Nc4ccc(Cl)cc4)cc3[N+](=O)[O-])c(O)[nH]c12 | 19.8 | 3.7 | 6.8 | 40.0* | 3.8 | 38.3*
COC(=O)c1ccc(S(=O)(=O)N2CCC(NC(=O)Cc3ccccc3)CC2)cc1 | x | x | -2.0 | 4.9 | x | x
COc1ccc(Cl)cc1NS(=O)(=O)c1ccc2c(c1)NC(=O)CCS2 | 4.6 | 3.4 | -2.2 | 31.7* | -1.7 | 26.1
C[n+]1c2cc(N)ccc2cc2ccc(N)cc21 | 32.8 | i | 25.2*! | 30.4*! | 13.4 | 42.5*
Cc1ccc(C(=O)O)cc1-c1ccc(/C=C2/NC(=O)N(c3ccccc3)C2=O)o1 | -5.4 | 2.2 | -0.7 | 46.4* | 10.4 | 30.2*
Cc1cccc(N=Cc2cc3c(cc2[N+](=O)[O-])OCO3)c1 | 39.6* | 2.8 | 12.4 | 41.2* | 2.0 | 26.3
CC(C)(C)CC(C)(C)c1ccc(OCCOCC[N+](C)(C)Cc2ccccc2)cc1 | 15.8 | 6.1 | 2.1 | 36.2* | 2.7 | 44.0*
CC1=Nc2nc(N3CCCCC3)c(C#N)c3c4c(nc(c23)N1)N(c1ccc(C(C)C)cc1)C(=O)C4 | 2.4 | 9.7 | 5.8 | 43.9* | 5.2 | 42.1*
Cc1ccc(S(=O)(=O)NCC2CN(S(=O)(=O)c3ccc(C)cc3)c3ccccc3C(=O)N2c2ccc(F)cc2)cc1 (stereo not drawn) | x | x | -12.8 | 4.7 | x | x
COc1cc(-c2nnc(CSc3nnc(N)s3)o2)cc(OC)c1OC | 3.1 | -1.1 | 1.1 | 0.8 | 4.5 | x
O=C(CN(CCc1ccccc1)S(=O)(=O)c1ccc(F)cc1)N1CCOCC1 | x | x | 4.4 | 7.8 | x | x
O=C(O)CN1C(=O)/C(=C2\SC(=S)N(C(Cc3ccccc3)C(=O)O)C2=O)c2ccccc21 (stereo not drawn) | -3.0 | 1.9 | 2.4 | 55.6* | -16.7 | 45.1*
COCCN1Cc2cc(C(=O)OC)c3c(c2C1=O)c1cc(OC)ccc1n3C(=O)c1ccccc1 | x | x | -15.5 | -6.3 | -2.3 | x
O=C(O)c1ccc(N/N=C/c2ccc(-c3ccccc3Cl)o2)cc1 | -1.8 | 4.2 | 14.1 | 40.4* | 0.1 | 46.5*
O=C(CSC1=NNC(c2ccccn2)S1)Nc1ccccc1 (stereo not drawn) | 9.4 | 7.7 | 8.9 | 52.7* | -4.8 | -16.4
CCCc1ccc(-c2cc(NC(=O)Cc3c[nH]c4ccccc34)ccc2Nc2cccnc2)cc1 | x | x | 10.7 | 41.8* | 8.5 | 38.9*
Cc1[nH]c2ccccc2c1C(=O)c1c(N)[nH]c(C(=O)c2ccc(Br)cc2)c1-c1ccc(Br)cc1 | x | x | 9.5 | -5.6 | 5.8 | x
COc1ccccc1CNc1nc(NC(C)C)nc2ccsc12 | x | x | 6.8 | 8.8 | 8.1 | x
CC(=O)Nc1ccc(Nc2ccc3c4c(cc(=O)n3C)-c3ccccc3C(=O)c24)cc1 | 20.9 | 10.9 | 4.0 | 15.8 | 1.2 | x
Cc1ccc(NS(=O)(=O)c2ccc3c(c2)NC(=O)CCS3)c(Cl)c1 | -5.7 | 1.4 | 1.4 | 12.3 | 0.7 | x

Screening results as filed in PubChem.
